RGS4 act: RGS4 potentiators or activators, primary screen, cell-based, HEK293 M3R inducible RGS4, calcium flux; carbachol calcium flux Fluo4; stronger effect = lower value; B-score at 10 µM; 310,000 tested, 0.92% active;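 active = B-score of the integrated calcium signal more than 4 SD below the library mean, with starting fluorescence not abnormally high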;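 note: negative B-score means reduced calcium response which marks RGS4 activation or potentiation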
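Material: Inducible-RGS4 HEK293 cells carrying M3 receptor; also added: carbachol at ECmax as muscarinic agonist stimulus; incubation: compound preincubation 20 min at room temperature before agonist; signal: Fluo4-AM (2 µM) calcium-flux fluorescence, kinetic read; measure: integrated calcium ratio converted to B score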
MrgX1 antagonist: antagonists of human MrgX1 receptor, primary screen, HEK293 cells, Fluo-4 calcium flux | Mas-related G-protein coupled receptor member X1 (Homo sapiens), Q96LB2 | BAM8-22 antagonism; stronger effect = lower value | B-score at 10 µM | 310,000 tested, 1.3% active;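 active = calcium-response B-score plate-corrected more than 3 library SD below zero, starting fluorescence within 5 deviations, no agonist response on first addition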;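 note: peak minus trough fluorescence over baseline after final BAM8-22 challenge near maximal dose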
Target sequence (Q96LB2 whole entry, looked up): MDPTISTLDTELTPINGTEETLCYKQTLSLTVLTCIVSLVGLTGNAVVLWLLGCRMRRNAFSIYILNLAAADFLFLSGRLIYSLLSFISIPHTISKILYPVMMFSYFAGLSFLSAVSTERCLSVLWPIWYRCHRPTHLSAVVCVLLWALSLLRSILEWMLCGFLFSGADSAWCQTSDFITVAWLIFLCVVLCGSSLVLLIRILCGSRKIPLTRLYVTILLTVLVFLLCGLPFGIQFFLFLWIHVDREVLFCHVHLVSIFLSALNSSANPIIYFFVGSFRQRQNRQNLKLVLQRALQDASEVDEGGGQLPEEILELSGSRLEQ
MrgX1 allo act: positive allosteric modulators of MrgX1, primary screen, HEK293 cells, Fluo-4 calcium flux; AID 588675, 2011; Mas-related G-protein coupled receptor member X1 (Homo sapiens), Q96LB2; 310,000 tested, 0.63% active; B-score at 10 µM; FDSS; stronger effect = higher value;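 active = plate-corrected calcium response at least 3 library SD above typical, normal starting fluorescence, not activating the receptor alone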;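 note: compound read alongside a low EC10 to EC30 dose of BAM8-22 agonist; peak minus trough fluorescence over baseline measured at the second addition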
MrgX1 ag: agonists of human MrgX1 receptor, primary screen, HEK293 cells, Fluo-4 calcium flux | Mas-related G-protein coupled receptor member X1 (Homo sapiens), Q96LB2 | 310,000 tested, 0.44% active | B-score at 10 µM | Fluo-4 calcium fluorescence, agonist mode; stronger effect = higher value | AID 588627, 2011;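 active = calcium response B-score plate-corrected fluorescence ratio at least 3 library SD, with starting fluorescence B-score inside 5 SD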
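Material: HEK293 cells stably expressing human MrgX1 receptor | Quantity: 15,000 cells per well | Times: Cells plated overnight, dye loaded 0.5 h 37 °C, 0.5 h room temperature | Measured by: Kinetic Fluo-4 NW fluorescence of intracellular calcium | Control set: Positive and negative controls per plate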
RGS4 block: RGS4 inhibitors, primary screen, cell-based, HEK293 M3R inducible RGS4, calcium flux; Fluo-4 calcium flux; stronger effect = higher value; triggered by carbachol at its EC20; B-score at 10 µM; 310,000 tested, 0.45% active; AID 463165, 2010;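 active = B-score, a plate-corrected calcium signal, over three deviations above library mean, with baseline fluorescence within five deviations of library mean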;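 note: RGS4 expression induced by doxycycline in cells with stable M3 receptor; B-score is computed from the integrated fluorescence ratio over baseline after carbachol; higher B-score means a larger calcium signal and so more RGS4 inhibition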
The depositor's hits bear a star; i = inactive; / = not tested or not shown. An excerpt weighted towards active compounds, which were near 3.5% of everything screened.

SMILES	RGS4 act	MrgX1 antagonist	MrgX1 allo act	MrgX1 ag	RGS4 block
CCOc1ccc(C(C)=O)cc1COc1cccnc1[N+](=O)[O-]	i	i	i	i	i
CC(C)N(CC#CCC(O)(c1ccccc1)c1ccccc1)C(C)C	i	i	i	i	i
COc1ccc(NC(=O)C(=O)NCC(=O)Nc2cc(OC)ccc2OC)cc1	i	i	i	i	i
COc1ccc(S(=O)(=O)n2cnc3cc(C)c(C)cc32)cc1	i	i	i	i	i
O=C(O)c1c2c(nc3ccccc13)/C(=C/c1cccc([N+](=O)[O-])c1)CCC2	i	i	18*	i	i
COc1cc2nc(N(CCCN(C)C)C(=O)c3ccc(S(=O)(=O)N(C)C4CCCCC4)cc3)sc2cc1OC	i	i	i	i	i
CCc1ccc(S(=O)(=O)/N=C2\C=CC(=O)c3ccccc32)cc1	i	i	i	i	i
Cc1ccc(C(=O)Nc2ccccc2Oc2ccccc2)o1	i	-4.53*	i	i	i
COc1ccc(C2C(C#N)=C(N)OC3=C2C(=O)CC(C)(C)C3)c([N+](=O)[O-])c1OC (configuration not stated)	i	i	i	i	i
CN1C(=O)/C(=C/c2ccc(OCc3ccc(F)cc3)cc2)N(C)C1=S	i	i	i	i	i
Cc1onc(-c2ccccc2)c1C(=O)NNC(=S)NC(=O)/C=C/c1cccs1	i	i	i	58.1*	i
COc1ccc(C(=O)Oc2cc(C)[nH]c(=O)c2[N+](=O)[O-])c(OC)c1	i	i	i	i	i
C/C(=N\NC(=O)c1cc(-c2cccc(OC(C)C)c2)nc2ccccc12)c1cccnc1	-9.01*	i	i	i	i
COc1ccc2c(c1OC)C(=O)OC2n1c(O)c(N=NC(C)=O)c2ccccc21 (configuration not stated)	i	i	i	i	i
CC1=NN(c2ccccc2)C(=O)/C1=C/C=C/c1ccccc1	i	i	i	i	i
CCOC(=O)Cc1csc(NC(=O)c2ccc(Br)s2)n1	i	i	i	30.8*	i
CCCC(=O)N1CCN(c2ccc(NC(=O)c3cc4ccccc4o3)cc2Cl)CC1	-8.59*	i	i	i	i
O=C(Nc1ccc(Cl)c(C(F)(F)F)c1)[C@@H]1CC=C[C@@H]2CCN(Cc3ccccc3)C(=O)[C@@H]21	i	i	7.25*	i	i
CN(C)n1cccc1/C=C(\C#N)S(=O)(=O)c1ccc(Cl)cc1	i	i	i	i	i
Cc1ccnc(N2C(=O)c3cccc4c([N+](=O)[O-])ccc(c34)C2=O)c1	i	-5.17*	i	i	i
Cc1cc(C)c2nc(N3CCC(C(=O)NCC4CCCO4)CC3)sc2c1 (configuration not stated)	i	i	i	i	i
CC(=O)NCCNC(=O)C1CCCCN1S(=O)(=O)c1ccccc1 (configuration not stated)	i	i	i	i	i
C#CCNC(=O)C1=C[C@@H](c2ccc(C#C)cc2)[C@H](CCCO)[C@@H](OCC)O1	i	-8.35*	i	i	i
O=C(CCCn1cnc([N+](=O)[O-])n1)Nc1ccc(Cl)cc1Cl	i	-9.11*	i	i	i
CC1OC(O[C@H]2CC[C@]3(C)C4C=C[C@]56OC[C@@]7(CC[C@@H](C)[C@H](C)C75)[C@H](O)C[C@@]6(C)[C@]4(C)CC[C@H]3C2(C)C)C(OC2OC(CO)C(O)C(O)C2OC2OCC(O)C(O)C2O)C(O)C1O (some centres not stated)	-7.54*	/	/	/	i
COc1ccc(CC(=O)NCc2nnc(SCC(=O)Nc3ccc(OC)cc3)n2C)cc1	i	i	i	i	i
NS(=O)(=O)c1ccc(-c2ccc(/C=C3\SC(=S)N(C4CCS(=O)(=O)C4)C3=O)o2)cc1 (configuration not stated)	i	-8.64*	i	i	i
N#Cc1nc(COc2ccccc2)oc1N1CCOCC1	-7.22*	i	i	i	i

Screens as filed in PubChem.
